Data taken from ChEMBL document CHEMBL1157724 (Bioorg Med Chem, 2010).
The source made the active and inactive calls. The rule behind the calls is not given here.

What was measured:
[1] = target: T1, DNA topoisomerase 2-alpha (Homo sapiens, UniProt P11388); experiment: Inhibition of DNA topoisomerase 2alpha-mediated pBR322 DNA cleavage at 50 uM by SDS-PAGE
Procedure, shortened: (§1)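 Topoisomerase IIα (150 ng) with 80 ng pBR322 and 0.5 mM ATP in pH 8.0 Tris/KCl/NaCl/MgCl2/glycerol buffer. Drug added last from DMSO. Incubated 10 min at 37°C, quenched with SDS/EDTA, then proteinase K 30 min at 55°C. Linear DNA resolved on a 1.2% agarose ethidium bromide gel against a HindIII-linearised pBR322 marker.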

[2] = target: T1, DNA topoisomerase 2-alpha; experiment: Ratio of etoposide IC50 to IC50 for drug against human DNA topoisomerase 2alpha-mediated decatenation of kinetoplast plasmid DNA by fluorescent plate reader
[3] = target: T1, DNA topoisomerase 2-alpha; experiment: Inhibition of DNA topoisomerase 2alpha-mediated pBR322 DNA cleavage at 100 uM by SDS-PAGE; procedure, shortened: as §1
[4] = target: T1, DNA topoisomerase 2-alpha; experiment: Inhibition of DNA topoisomerase 2alpha in human K562 cells assessed as protein-DNA covalent complex formation at 80 uM by scintillation counting; type: cell-based
Procedure, shortened: (§2)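 K562 or K/VP.5 cells prelabelled 24 h with [3H]thymidine and [14C]leucine. Cells held at 1.5×10^6/ml in HEPES-buffered saline-glucose pH 7.4 and exposed to compound for 60 min at 37°C in the dark. Protein-DNA complexes precipitated with SDS/KCl after lysis and DNA shearing, and counted by scintillation. 3H normalised to 14C protein.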

[5] = target: T1, DNA topoisomerase 2-alpha; experiment: Inhibition of DNA topoisomerase 2alpha in human K-VP.5 cells assessed as decrease in protein-DNA covalent complex formation at 80 uM by scintillation counting; type: cell-based; procedure, shortened: as §2
[6] = target: T1, DNA topoisomerase 2-alpha; experiment: Inhibition of DNA topoisomerase 2alpha in human K562 cells assessed as protein-DNA covalent complex formation under UV irradiation by scintillation counting; type: cell-based
Procedure, shortened: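 Radiolabelled K562 cells (1.5×10^6/ml, pH 7.4 buffer) given compound (2.5–20 μM), then irradiated or not at 365 nm for 5 min from 16 mm. Incubated 60 min at 37°C in the dark. SDS/KCl-precipitated protein-DNA complexes measured by scintillation, with 3H normalised to 14C. Nine experiments on different days. Paired t-tests of UV versus no UV at each concentration.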

[7] = target: T1, DNA topoisomerase 2-alpha; experiment: Inhibition of DNA topoisomerase 2alpha-mediated pBR322 DNA cleavage at 20 uM by SDS-PAGE
K562 = experiment: Cytotoxicity against human K562 cells after 72 hrs by MTS assay; type: functional, cell-based; details: K562, 72 h
Procedure, shortened: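 K562 cells in αMEM with 10% fetal calf serum, 37°C, 5% CO2. Exponentially growing cells seeded at 6000/well. Compound added from DMSO stock (final DMSO 0.5% v/v), continuous exposure for 72 h. MTS added for a further 3 h and absorbance read. Three replicates per concentration. IC50 from a four-parameter logistic fit.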

[8] = target: T1, DNA topoisomerase 2-alpha; details: K562, 25 uM
[9] = target: T1, DNA topoisomerase 2-alpha; details: K562, 50 uM
[10] = target: T1, DNA topoisomerase 2-alpha; details: 50 uM

T1 sequence (P11388 whole entry): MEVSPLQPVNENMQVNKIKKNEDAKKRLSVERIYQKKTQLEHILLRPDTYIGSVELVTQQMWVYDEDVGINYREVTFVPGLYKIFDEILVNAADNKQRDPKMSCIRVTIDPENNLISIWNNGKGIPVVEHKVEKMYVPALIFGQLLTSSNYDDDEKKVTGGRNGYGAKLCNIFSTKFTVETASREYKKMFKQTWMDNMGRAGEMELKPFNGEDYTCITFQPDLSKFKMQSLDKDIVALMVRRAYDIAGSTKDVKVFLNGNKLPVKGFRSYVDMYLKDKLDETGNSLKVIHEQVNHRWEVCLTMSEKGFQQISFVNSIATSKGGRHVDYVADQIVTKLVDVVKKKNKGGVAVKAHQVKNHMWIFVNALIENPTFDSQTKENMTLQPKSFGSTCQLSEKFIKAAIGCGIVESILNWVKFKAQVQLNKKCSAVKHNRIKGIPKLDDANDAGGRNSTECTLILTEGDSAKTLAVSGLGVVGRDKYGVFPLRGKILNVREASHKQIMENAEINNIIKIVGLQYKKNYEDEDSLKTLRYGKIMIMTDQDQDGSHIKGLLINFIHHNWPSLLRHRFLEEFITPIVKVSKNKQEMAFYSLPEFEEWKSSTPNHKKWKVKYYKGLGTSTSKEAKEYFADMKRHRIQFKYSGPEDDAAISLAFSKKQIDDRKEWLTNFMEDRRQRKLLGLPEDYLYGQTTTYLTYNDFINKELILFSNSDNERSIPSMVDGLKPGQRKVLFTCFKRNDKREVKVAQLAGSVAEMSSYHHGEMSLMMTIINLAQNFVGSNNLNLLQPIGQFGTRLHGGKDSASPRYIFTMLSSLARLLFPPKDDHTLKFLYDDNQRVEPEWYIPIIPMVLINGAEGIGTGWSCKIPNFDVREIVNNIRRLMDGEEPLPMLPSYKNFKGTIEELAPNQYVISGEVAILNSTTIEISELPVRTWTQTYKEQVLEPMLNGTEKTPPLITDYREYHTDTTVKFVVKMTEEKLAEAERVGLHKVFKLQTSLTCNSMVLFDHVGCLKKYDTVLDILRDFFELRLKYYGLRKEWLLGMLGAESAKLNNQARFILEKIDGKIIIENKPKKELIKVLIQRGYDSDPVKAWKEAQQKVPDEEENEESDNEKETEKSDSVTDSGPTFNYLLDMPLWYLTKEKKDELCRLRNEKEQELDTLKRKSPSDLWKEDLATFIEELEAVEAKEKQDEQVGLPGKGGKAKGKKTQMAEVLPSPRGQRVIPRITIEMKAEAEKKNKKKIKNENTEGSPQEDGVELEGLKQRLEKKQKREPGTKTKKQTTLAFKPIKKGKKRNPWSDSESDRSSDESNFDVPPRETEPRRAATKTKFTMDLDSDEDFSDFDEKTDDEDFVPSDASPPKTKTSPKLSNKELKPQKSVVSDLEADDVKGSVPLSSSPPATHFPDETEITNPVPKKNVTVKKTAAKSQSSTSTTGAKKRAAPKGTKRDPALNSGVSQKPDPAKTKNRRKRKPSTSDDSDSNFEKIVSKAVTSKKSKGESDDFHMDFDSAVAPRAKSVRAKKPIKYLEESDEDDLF

Q: With `CC[C@@]1(O)C(=O)OCc2c1cc1n(c2=O)Cc2cc3ccccc3nc2-1` as the compound, how does the inhibition [1] read?
A: 40%

Q: How did the Ratio IC50 [2] turn out when `COc1cc([C@@H]2c3cc4c(cc3[C@@H](NC(=O)c3ccc(C5(C(F)(F)F)N=N5)cc3)[C@H]3COC(=O)[C@H]23)OCO4)cc(OC)c1O` [DIAZIRINE] was run?
A: 2

Q: What about the inhibition [1] of the same compound?
A: Active

Q: What about the inhibition [3] of the same compound?
A: Active

Q: What about the inhibition [4] of the same compound?
A: Active

Q: What about the inhibition [5] of the same compound?
A: Active

Q: What about the inhibition [6] of the same compound?
A: Dose-dependent effect

Q: What about the inhibition [7] of the same compound?
A: inactive

Q: What does the source list for `COc1cc([C@@H]2c3cc4c(cc3[C@@H](O[C@@H]3O[C@@H]5CO[C@@H](C)O[C@H]5[C@H](O)[C@H]3O)[C@H]3COC(=O)[C@H]23)OCO4)cc(OC)c1O` [ETOPOSIDE]?
A: IC50 (K562): 420 nM; inhibition [3]: Active; inhibition [7]: inactive; inhibition [8]: inactive; inhibition [9]: Active; inhibition [10]: Active
